In ChEMBL document CHEMBL4184294, “A small group of sulfated benzofurans induces steady-state submaximal inhibition of thrombin” (Bioorg Med Chem Lett, 2018):
Calls of active or inactive are those of the source. The calls are words filed in the database; no cut-off is given here.

Key:
Prothrombin [1] = biological target: T1, Prothrombin (Homo sapiens, UniProt P00734); experiment: Inhibition of thrombin (unknown origin)
Prothrombin [2] = biological target: T1, Prothrombin; experiment: Partial allosteric inhibition of human thrombin using […] as substrate measured after 1 min by fibrometric method
Prothrombin [3] = biological target: T1, Prothrombin; experiment: Inhibition of recombinant thrombin K236A mutant (unknown origin) at 0.02 to 200 uM using spectrozyme TH as substrate pretreated for 10 mins followed by substrate addition by spectrophotometric method
Summary of the method: (§1)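 Recombinant wild-type and Ala-mutant thrombins assayed by Spectrozyme TH hydrolysis at pH 7.4 and 25 °C. IC50 derived for each mutant.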

Prothrombin [4] = biological target: T1, Prothrombin; experiment: Inhibition of recombinant thrombin K169A mutant (unknown origin) at 0.02 to 200 uM using spectrozyme TH as substrate pretreated for 10 mins followed by substrate addition by spectrophotometric method; summary of the method: as §1
Prothrombin [5] = biological target: T1, Prothrombin; experiment: Inhibition of human thrombin using spectrozyme TH as substrate pretreated for 10 mins followed by substrate addition measured in presence of 5 uM exosite 1 competitor hirudine peptide by spectrophotometric method; settings: in the assay text read “5 nM” for “5 uM”
Summary of the method: (§2)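 Residual thrombin activity read as Spectrozyme TH hydrolysis in 20 mM Tris-HCl pH 7.4 with 100 mM NaCl, 2.5 mM CaCl2 and 0.1% PEG8000 at 25 °C. Exosite competitors varied: hirudin peptide 0–50 nM or 0–30 nM; UFH 0–50 μM. Apparent IC50 obtained from a logistic fit.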

Prothrombin [6] = biological target: T1, Prothrombin; experiment: Partial allosteric inhibition of human thrombin at 300 uM using spectrozyme TH as substrate pretreated for 10 mins followed by substrate addition by spectrophotometric method relative to control
Prothrombin [7] = biological target: T1, Prothrombin; experiment: Mixed-type inhibition of human thrombin assessed as reduction in substrate Vmax at 40 uM using varying levels of spectrozyme TH as substrate measured after 10 mins by Michaelis-Menten plot analysis relative to control
Prothrombin [8] = biological target: T1, Prothrombin; experiment: Inhibition of recombinant thrombin R233A mutant (unknown origin) at 0.02 to 200 uM using spectrozyme TH as substrate pretreated for 10 mins followed by substrate addition by spectrophotometric method; summary of the method: as §1
Prothrombin [9] = biological target: T1, Prothrombin; experiment: Inhibition of human thrombin using spectrozyme TH as substrate pretreated for 10 mins followed by substrate addition measured in presence of 20 uM exosite 2 competitor unfractionated heparin by spectrophotometric method; summary of the method: as §2
Prothrombin [10] = biological target: T1, Prothrombin; experiment: Inhibition of human thrombin using spectrozyme TH as substrate pretreated for 10 mins followed by substrate addition measured in presence of 10 uM exosite 2 competitor unfractionated heparin by spectrophotometric method; summary of the method: as §2
Prothrombin [11] = biological target: T1, Prothrombin; experiment: Inhibition of human thrombin using spectrozyme TH as substrate pretreated for 10 mins followed by substrate addition measured in presence of 30 uM exosite 1 competitor hirudine peptide by spectrophotometric method; settings: in the assay text read “30 nM” for “30 uM”; summary of the method: as §2
Prothrombin [12] = biological target: T1, Prothrombin; experiment: Inhibition of recombinant thrombin R175A mutant (unknown origin) at 0.02 to 200 uM using spectrozyme TH as substrate pretreated for 10 mins followed by substrate addition by spectrophotometric method; summary of the method: as §1
Prothrombin [13] = biological target: T1, Prothrombin; experiment: Inhibition of human thrombin using spectrozyme TH as substrate pretreated for 10 mins followed by substrate addition measured in absence of exosite 1 competitor hirudine peptide by spectrophotometric method; summary of the method: as §2
Prothrombin [14] = biological target: T1, Prothrombin; experiment: Inhibition of human thrombin using spectrozyme TH as substrate pretreated for 10 mins followed by substrate addition measured in presence of 15 uM exosite 1 competitor hirudine peptide by spectrophotometric method; settings: in the assay text read “15 nM” for “15 uM”; summary of the method: as §2
Prothrombin [15] = biological target: T1, Prothrombin; experiment: Partial allosteric inhibition of thrombin (unknown origin) assessed as reduction in enzyme-mediated fibrinogen cleavage pretreated for 10 mins followed by fibrinogen addition measured after 1 min by SDS-PAGE analysis relative to control
Summary of the method: (§3)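 Cleavage of human fibrinogen (4.7 μM) by 6 nM thrombin with inhibitor at 0 to 150 μM. Products resolved by PAGE.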

Prothrombin [16] = biological target: T1, Prothrombin; experiment: Binding affinity to human fluorescence labelled FPRCK-alpha thrombin by fluorimetric method
Summary of the method: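 Fluorescein-tagged FPRCK-thrombin titrated with inhibitor at pH 7.4 and 25 °C. Fluorescence decrease recorded ([…]). KD obtained by nonlinear fit to a quadratic equation.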

Prothrombin [17] = biological target: T1, Prothrombin; experiment: Inhibition of human thrombin using spectrozyme TH as substrate pretreated for 10 mins followed by substrate addition measured in absence of exosite 2 competitor unfractionated heparin by spectrophotometric method; summary of the method: as §2
Prothrombin [18] = biological target: T1, Prothrombin; experiment: Partial allosteric inhibition of human thrombin using spectrozyme TH as substrate pretreated for 10 mins followed by substrate addition by spectrophotometric method
Summary of the method: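 Chromogenic substrate hydrolysis by thrombin read spectrophotometrically in 20 mM Tris-HCl pH 7.4 with […], 100 mM NaCl and 0.1% PEG 8000 at 25 °C. Sigmoidal fits gave IC50 and efficacy (ΔY). Errors ±1 S.E.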

Prothrombin [19] = biological target: T1, Prothrombin; experiment: Inhibition of recombinant thrombin R165A mutant (unknown origin) at 0.02 to 200 uM using spectrozyme TH as substrate pretreated for 10 mins followed by substrate addition by spectrophotometric method; summary of the method: as §1
Prothrombin [20] = biological target: T1, Prothrombin; experiment: Mixed-type inhibition of human thrombin assessed as reduction in substrate Vmax using varying levels of spectrozyme TH as substrate measured after 10 mins by Michaelis-Menten plot analysis
Prothrombin [21] = biological target: T1, Prothrombin; experiment: Partial allosteric inhibition of thrombin (unknown origin) assessed as reduction in enzyme-mediated fibrinogen cleavage at 0.5 to 150 uM pretreated for 10 mins followed by fibrinogen addition measured after 1 min by SDS-PAGE analysis relative to control; summary of the method: as §3
Prothrombin [22] = biological target: T1, Prothrombin; experiment: Inhibition of human thrombin using spectrozyme TH as substrate pretreated for 10 mins followed by substrate addition measured in presence of 50 uM exosite 2 competitor unfractionated heparin by spectrophotometric method; summary of the method: as §2
Prothrombin [23] = biological target: T1, Prothrombin; experiment: Inhibition of recombinant thrombin R126A mutant (unknown origin) at 0.02 to 200 uM using spectrozyme TH as substrate pretreated for 10 mins followed by substrate addition by spectrophotometric method; summary of the method: as §1
Prothrombin [24] = biological target: T1, Prothrombin; experiment: Inhibition of recombinant thrombin R173A mutant (unknown origin) at 0.02 to 200 uM using spectrozyme TH as substrate pretreated for 10 mins followed by substrate addition by spectrophotometric method; summary of the method: as §1
Prothrombin [25] = biological target: T1, Prothrombin; experiment: Inhibition of recombinant thrombin K235A mutant (unknown origin) at 0.02 to 200 uM using spectrozyme TH as substrate pretreated for 10 mins followed by substrate addition by spectrophotometric method; summary of the method: as §1
Prothrombin [26] = biological target: T1, Prothrombin; experiment: Non-competitive inhibition of human thrombin assessed as reduction in substrate Vmax using varying levels of spectrozyme TH as substrate measured after 10 mins by Michaelis-Menten plot analysis
Prothrombin [27] = biological target: T1, Prothrombin; experiment: Inhibition of recombinant thrombin R93A mutant (unknown origin) at 0.02 to 200 uM using spectrozyme TH as substrate pretreated for 10 mins followed by substrate addition by spectrophotometric method; summary of the method: as §1
Prothrombin [28] = biological target: T1, Prothrombin; experiment: Ratio of IC50(app) for inhibition of human thrombin using spectrozyme TH as substrate in presence of exosite 2 competitor unfractionated heparin to IC50(app) for inhibition of human thrombin using spectrozyme TH as substrate in absence of exosite 2 competitor unfractionated heparin
Prothrombin [29] = biological target: T1, Prothrombin; experiment: Inhibition of recombinant thrombin R101A mutant (unknown origin) at 0.02 to 200 uM using spectrozyme TH as substrate pretreated for 10 mins followed by substrate addition by spectrophotometric method; summary of the method: as §1
Prothrombin [30] = biological target: T1, Prothrombin; experiment: Non competitive inhibition of human thrombin assessed as reduction in substrate Vmax at 40 uM using varying levels of spectrozyme TH as substrate measured after 10 mins by Michaelis-Menten plot analysis relative to control
[31] = system: Prothrombin (Homo sapiens), P00734 [R97A]; experiment: Inhibition of recombinant thrombin R97A mutant (unknown origin) at 0.02 to 200 uM using spectrozyme TH as substrate pretreated for 10 mins followed by substrate addition by spectrophotometric method; summary of the method: as §1
Prothrombin [32] = biological target: T1, Prothrombin; experiment: Binding affinity to wild-type thrombin (unknown origin) by intrinsic fluorescence method
Summary of the method: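 Intrinsic fluorescence titration of wild-type plasma thrombin at pH 7.4 and 25 °C. KD derived from the fluorescence change.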

inhibition (Prothrombin [3]) | inhibition (Prothrombin [4]) | IC50 (Prothrombin [5]) [nM] | inhibition (Prothrombin [6]) [%] | inhibition (Prothrombin [8]) | IC50 (Prothrombin [9]) [nM] | IC50 (Prothrombin [10]) [nM] | IC50 (Prothrombin [11]) [nM] | inhibition (Prothrombin [12]) | IC50 (Prothrombin [13]) [nM] | IC50 (Prothrombin [14]) [nM] | inhibition (Prothrombin [15]) | Kd (Prothrombin [16]) [nM] | IC50 (Prothrombin [17]) [nM] | Efficacy (Prothrombin [18]) [%] | IC50 (Prothrombin [18]) [nM] | inhibition (Prothrombin [19]) | inhibition (Prothrombin [21]) [%] | IC50 (Prothrombin [22]) [nM] | Compound | further results
– | – | – | – | – | – | – | – | – | – | – | – | – | – | – | – | – | – | – | CCOC(=O)c1c(C)oc2cc(OC(=O)c3ccc(OC)cc3)c(OS(=O)(=O)O)cc12 | Efficacy (Prothrombin [1]): 54%
– | – | – | – | – | – | – | – | – | – | – | – | – | – | – | – | – | – | – | H-PEHPAETEYDSLYPEDDL-OH | IC50 (Prothrombin [2]): 130000 nM
inactive | inactive | 2600 | > 50 | inactive | 2800 | 2700 | 2900 | inactive | 2000 | 3600 | Dose-dependent effect | 1000 | 2000 | 90 | 3600 | inactive | > 90 | 2600 | CCOC(=O)c1c(C)oc2cc(OCc3ccccc3)c(OCc3oc4cc(OCC5CCCCC5)c(OS(=O)(=O)O)cc4c3C(=O)OCC)cc12 | fold change (FC) (Prothrombin [7]): 2; inhibition (Prothrombin [20]): Dose-dependent effect
Active | Active | 2700 | > 50 | Active | 3400 | 3300 | 1500 | Active | 1300 | 1600 | Dose-dependent effect | 3700 | 1300 | 58 | 1800 | Active | 70 | 14500 | CCOC(=O)c1c(C)oc2cc(OCCc3ccccc3)c(OCc3oc4cc(OC)c(OS(=O)(=O)O)cc4c3C(=O)OCC)cc12 | inhibition (Prothrombin [23]): Active; inhibition (Prothrombin [24]): Active; inhibition (Prothrombin [25]): Active; inhibition (Prothrombin [26]): Dose-dependent effect; inhibition (Prothrombin [27]): Active; Ratio IC50 (Prothrombin [28]): 11; inhibition (Prothrombin [29]): Active; fold change (FC) (Prothrombin [30]): 2; inhibition [31]: Active; Kd (Prothrombin [32]): 2800 nM
